PLC-beta3 inh = human PLC-beta3 inhibitors, primary screen, biochemical, fluorescence | 370,000 compounds, 0.18% hits | AID 720704, 2013 | 1-phosphatidylinositol 4,5-bisphosphate phosphodiesterase beta-3 (Homo sapiens), Q01970 | inhibition, % at 12.2 µM | Purified PLC-beta3, fluorogenic substrate; in the data active = inhibition above about 11%
PLCg1 inh = PLC-gamma1 enzyme inhibitors, primary screen, biochemical, fluorescence, purified enzyme | 1-phosphatidylinositol 4,5-bisphosphate phosphodiesterase gamma-1 (Homo sapiens), P19174 | fluorogenic substrate | inhibition, % at 12.2 µM | 370,000 compounds, 0.84% hits
NTR1 agonist = agonists of human NTR1, primary screen, imaging, U2OS cells, beta-arrestin-GFP, high content; NTR1-U2OS beta-arrestin-GFP spot imaging, agonist mode; 330,000 compounds, 0.17% hits; activation, % at 20 µM;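 active = activation at or above 40% of the spot to cytoplasm intensity ratio, with at least 20 cells analyzed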
Target sequence (P30989 whole entry, looked up): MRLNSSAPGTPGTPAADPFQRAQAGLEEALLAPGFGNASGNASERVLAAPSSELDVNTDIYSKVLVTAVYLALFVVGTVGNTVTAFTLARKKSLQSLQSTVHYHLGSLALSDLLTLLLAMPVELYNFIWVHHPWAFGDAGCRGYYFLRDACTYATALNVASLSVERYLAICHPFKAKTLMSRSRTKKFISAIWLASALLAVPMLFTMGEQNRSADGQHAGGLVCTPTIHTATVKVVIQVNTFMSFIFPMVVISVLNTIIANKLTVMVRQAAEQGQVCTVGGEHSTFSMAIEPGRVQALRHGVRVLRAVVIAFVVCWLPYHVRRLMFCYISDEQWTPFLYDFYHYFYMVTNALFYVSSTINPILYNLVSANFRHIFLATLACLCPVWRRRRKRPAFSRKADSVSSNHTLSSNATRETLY
Arrestin-AP2 inh = inhibitors of beta-arrestin/AP2 binding, primary screen, biochemical, GPCR trafficking, flow cytometry | AID 504490, 2011 | beta-arrestin 1 C-terminal peptide binding to AP2 beta2-adaptin appendage (human) | 340,000 compounds, 0.31% hits | inhibition, % at 10 µM | FITC-arrestin peptide / GST-AP2 beads; AP2 beta2 appendage carries R879A mutation;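 active = inhibition above a set limit, near 3 SD of compounds lacking own fluorescence, cut at about 54% in these data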
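Assay system: GST-AP2 R879A bound to glutathione beads, E. coli-expressed; Medium: PBS with 0.05% Tween 20 and 0.1% BSA; Also added: fluorescein-tagged arrestin peptide at 50 nM final; Timing: 12 min plus 1 h, RT; Measured by: flow cytometry, FL1 (488/535 nm); Evaluation: percent drop in bead-associated FITC signal.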
PLCg1 ctr = PLC-gamma1 enzyme inhibitors, counter-screen for PLC-beta3 inhibitor project, biochemical, fluorescence; shares compounds with PLCg1 inh; purified PLC-gamma1, fluorogenic substrate; inhibition, % at 12.3 µM; 3,300 compounds, 3.1% hits; AID 743258, 2014
PLCbeta3 conf = PLC-beta3 inhibitor confirmation, biochemical, fluorescence, purified enzyme; fluorogenic substrate fluorescence; AID 743261, 2014; shares compounds with PLCg1 inh; inhibition, % at 12.3 µM; 3,300 compounds, 1% hits; in the data active = inhibition above about 11%
Large screens that a line does not name were inactive (follow-up assays come after a bar, where shown). A selection: hits, their analogues and other compounds. The true share with any hit is near 1.3%. Rule as the data show it, unless noted: active = inhibition above about 9.5%; inactive = the rest.

CCN(CC)CCCn1c2c(c(SCC(=O)Nc3cccc(C(C)=O)c3)nc1=O)CCC2	none
Cc1cccc(C(=O)O/N=C(\N)c2ccc(Cl)cc2)c1	none
Nc1cc(=O)[nH]c(SCc2cccc(Cl)c2)n1	PLCg1 inh 10 | PLCg1 ctr inactive | PLCbeta3 conf inactive
C=CCC[C@H](Cc1ccc(F)cc1)C(=O)OC[C@H](Cc1c[nH]c2ccccc12)NC(=O)[C@@H](CC=C)CC(=O)N[C@H](CO)Cc1ccccc1	PLCg1 inh 12 | PLCg1 ctr inactive | PLCbeta3 conf inactive
CCCCn1c(N)c(N(CCOC)C(=O)COC(=O)COc2cc(C)ccc2Cl)c(=O)[nH]c1=O	none
CC(C)CC(NC(=O)c1ccccc1)C(=O)OCC(=O)Nc1ccc(Br)cn1 (stereo not drawn)	PLCg1 inh 10.7 | PLCg1 ctr inactive | PLCbeta3 conf inactive
O=C(OCc1ccccc1C(F)(F)F)c1cc([N+](=O)[O-])ccc1N1CCOCC1	PLCg1 inh 10 | PLCg1 ctr inactive | PLCbeta3 conf inactive
CCOc1ccc(S(=O)(=O)N(C)c2ccc(OCC(=O)N3CCOCC3)cc2)cc1	PLCg1 inh 9.8 | PLCg1 ctr inactive | PLCbeta3 conf inactive
COc1ccc(CC(N)c2csc(Nc3ccccn3)n2)cc1 (stereo not drawn)	PLCg1 inh 15 (no result: NTR1 agonist, Arrestin-AP2 inh) | PLCg1 ctr inactive | PLCbeta3 conf inactive
Cn1c(=O)c2c(nc(-n3ccnc3)n2Cc2ccccc2)n(C)c1=O	PLCg1 inh 10 | PLCg1 ctr inactive | PLCbeta3 conf inactive
C=CCC[C@H](Cc1ccc(F)cc1)C(=O)OC[C@H](Cc1c[nH]c2ccccc12)NC(=O)[C@@H](CC=C)CC(=O)N[C@@H](CO)Cc1ccccc1	none
O=C1C[C@@H](c2ccccc2)N=C2N(CC3CC3)C/C(=C/c3ccccc3)N12	none (no result: NTR1 agonist, Arrestin-AP2 inh)
Cc1nc(N2CCN(C(=O)C3CC3)CC2)c2c3c(sc2n1)CC(C)CC3 (stereo not drawn)	none (no result: NTR1 agonist, Arrestin-AP2 inh)
COC(=O)/C=C(\C)NC(=O)c1ccccc1Cl	PLC-beta3 inh 11 | PLCg1 ctr inactive | PLCbeta3 conf inactive
C=CC[C@H](CC(=O)N(CCO)Cc1ccccc1)C(=O)N[C@@H](COC(=O)[C@H](CC=C)CC(=O)OC(C)(C)C)Cc1c[nH]c2ccccc12	none (no result: Arrestin-AP2 inh)
COc1cc(NC(=O)c2ccccc2)c(C)cc1NC(=O)CSc1nnc(COc2ccccc2)n1Cc1ccco1	none (no result: NTR1 agonist, Arrestin-AP2 inh)
CCOC(=O)[C@@]12CCCC=C1N(CCc1ccc(Cl)cc1)C(=O)[C@H]2CC(=O)NCc1ccc(OC)c(OC)c1	none (no result: NTR1 agonist, Arrestin-AP2 inh)
Cc1ccc(Oc2ccc(C(=O)NC3CCSC3=O)cn2)cc1 (stereo not drawn)	none
CCCCN1CCS(=O)(=O)N(Cc2cn(Cc3cccc(Cl)c3)nn2)C(C(=O)OC)C1 (stereo not drawn)	none (no result: NTR1 agonist, Arrestin-AP2 inh)
CC(=O)NCC(=O)OCN1C(=O)c2ccccc2C1=O	PLCg1 inh 10 | PLCg1 ctr inactive | PLCbeta3 conf inactive
CN(C)Cc1c(C(C)(C)O)[nH]c2cc(F)ccc12	none (no result: NTR1 agonist, Arrestin-AP2 inh)
Cc1ccc(NC(=O)NCCSc2ccc(C)cc2)cc1	none
CN(C)C(=O)CCc1nc(-c2ccc(C(C)(C)C)cc2)no1	PLCg1 inh 12 | PLCg1 ctr inactive | PLCbeta3 conf inactive
CC(=O)c1[nH]c(C)c(C(C)=O)c1C	none
CCN(CC)C(=O)c1ccc(C(CCOC(=O)Oc2ccccc2)c2ccc(OC)cc2)cc1 (stereo not drawn)	none (no result: NTR1 agonist, Arrestin-AP2 inh)
COCCCNC(=O)c1ccc(Cn2c(=O)c3ccccc3n(Cc3ccc(Br)cc3)c2=O)cc1	none (no result: NTR1 agonist, Arrestin-AP2 inh)
Nc1nc2c(ncn2[C@@H]2O[C@H](CNCc3ccc(F)c(N4CCOCC4)c3)[C@@H](O)[C@H]2O)c(=O)[nH]1	none (no result: NTR1 agonist, Arrestin-AP2 inh)
COC(=O)[C@]1(CNC(=O)C(F)(F)F)CC(=O)N(C)[C@@H]1c1ccccc1	none (no result: NTR1 agonist, Arrestin-AP2 inh)
COC(=O)[C@]12C[C@H](CC(=O)N3CCN(C(=O)c4ccco4)CC3)C(=O)N(Cc3ccc(Cl)cc3Cl)C1=C[C@H](COCc1ccccc1)O[C@@H]2C	PLCg1 inh 13.0 (no result: NTR1 agonist, Arrestin-AP2 inh) | PLCg1 ctr inactive | PLCbeta3 conf inactive
Cc1n[nH]c(C)c1NC(=O)CN1CCN(S(=O)(=O)c2ccc(C(F)(F)F)cc2)CC1	PLCg1 inh 10 (no result: NTR1 agonist) | PLCg1 ctr inactive | PLCbeta3 conf inactive
COc1ccc(/C=C/c2c([N+](=O)[O-])c(=O)n(C)c(=O)n2C)cc1	none
COc1cc(C(=O)NCc2ccc(C)cc2)ccc1OC(F)F	PLCg1 inh 9.7 | PLCg1 ctr inactive | PLCbeta3 conf inactive
COc1ccccc1C(=O)NC(=O)COc1ccc([N+](=O)[O-])cc1	PLCg1 inh 9.8 | PLCg1 ctr inactive | PLCbeta3 conf inactive
Cc1cc(C)c(NC(=O)Nc2ccccc2C)c(Cl)c1	none
NS(=O)(=O)c1ccc(CCNC(=O)CCCCCNc2nc(=S)[nH]c3ccccc23)cc1	PLCg1 inh 10 (no result: Arrestin-AP2 inh) | PLCg1 ctr inactive | PLCbeta3 conf inactive
NC(=O)c1cnn(-c2cccc(Cl)c2)c1N	none
O=C(Nc1ccccc1C(=O)Nc1ccc(Br)cn1)c1cccc([N+](=O)[O-])c1	PLCg1 inh 10 | PLCg1 ctr inactive | PLCbeta3 conf inactive
N#Cc1cccc(NC(=O)OCCCN2CCC3(CCCCC3)C2=O)c1	none (no result: NTR1 agonist, Arrestin-AP2 inh)
O=C(Nc1ccc(C(O)c2ccccc2)cc1)[C@@H]1O[C@H](CO)[C@H](O)[C@H](O)[C@H]1O (stereo partly drawn)	PLCg1 inh 14 (no result: NTR1 agonist, Arrestin-AP2 inh) | PLCg1 ctr inactive | PLCbeta3 conf inactive
CCC[C@H]1[C@@H](NC(=O)c2cccc(N(C)C)c2)CC[C@@]23CCCN2C(=O)CCC[C@@H]13	none (no result: NTR1 agonist, Arrestin-AP2 inh)
C[N+]1(C)CCC(OC(=O)C(O)(c2ccccc2)C2CCCC2)C1 (stereo not drawn)	PLCg1 inh 10 | PLCg1 ctr inactive | PLCbeta3 conf inactive
CN(c1ccccc1)S(=O)(=O)c1ccc(Cl)c(C(=O)Nc2ccncc2)c1	PLCg1 inh 9.8 | PLCg1 ctr inactive | PLCbeta3 conf inactive
CC(C)Cc1cc(C(=O)Nc2cc(C(F)(F)F)ccc2Cl)no1	PLCg1 inh 12.1 | PLCg1 ctr inactive | PLCbeta3 conf inactive
Cc1cc(C)cc(N(CC(=O)NC2CCCC2)S(=O)(=O)c2c(C)[nH]c(=O)[nH]c2=O)c1	PLCg1 inh 10.6 | PLCg1 ctr inactive | PLCbeta3 conf inactive
COc1ccc(-n2c(SCC(=O)Nc3ccc(S(=O)(=O)Nc4nccs4)cc3)nnc2-c2cccs2)cc1	none (no result: NTR1 agonist, Arrestin-AP2 inh)
CCCCNc1ncnc2c1cnn2-c1ccc(C)cc1C	PLCg1 inh 10.9 | PLCg1 ctr inactive | PLCbeta3 conf inactive
O=c1[nH]n(-c2ccc(Cl)cc2)c(=O)c(Cl)c1Cl	PLCg1 inh 9.8 | PLCg1 ctr inactive | PLCbeta3 conf inactive
O=C(C[C@H]1CC[C@@H]2[C@H](COC[C@@H](O)CN2C(=O)C2CC2)O1)NCc1ccccc1Cl	none (no result: NTR1 agonist, Arrestin-AP2 inh)
